According to ChEMBL document CHEMBL1240411, “Synthesis and evaluation of anti-Toxoplasma gondii and antimicrobial activities of thiosemicarbazides, 4-thiazolidinones and 1,3,4-thiadiazoles” (Eur J Med Chem, 2010):
Values after ≈ are worked out from the molar mass of the structure shown.

Tests used:
[1] = tested on: Toxoplasma gondii; experiment: Antimicrobial activity against tachyzoites of Toxoplasma gondii RH infected in Vero cells assessed as reduction of infected cells at 0.1 mM after 24 hrs relative to control; assay type: functional; design: scale not given: the % may be the effect or the level left
Outline: (§1)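 T. gondii RH tachyzoites were taken from mouse intraperitoneal passage. Vero cells were infected at 10:1 parasite:host for 1 h, PBS-washed, then held 24 h at 37 °C in medium 199 + 5% FCS. Compound exposure was 24 h at 37 °C. Cells were Bouin-fixed, Giemsa-stained and light-microscopy scored (≥400 cells) for % infected cells. Student's t-test, P<0.05. 13 assays in triplicate.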

[2] = tested on: Toxoplasma gondii; experiment: Antimicrobial activity against tachyzoites of Toxoplasma gondii RH infected in Vero cells assessed as reduction of infected cells at 1 mM after 24 hrs relative to control; assay type: functional; design: scale not given: the % may be the effect or the level left; outline: as §1
[3] = tested on: Toxoplasma gondii; experiment: Antimicrobial activity against tachyzoites of Toxoplasma gondii RH infected in Vero cells assessed as reduction of infected cells at 10 mM after 24 hrs relative to control; assay type: functional; design: scale not given: the % may be the effect or the level left; outline: as §1
[4] = Cytotoxicity against african green monkey Vero cells after 24 hrs; assay type: cell-based; settings: chlorocebus sabaeus, read-out: LD50
[5] = Cytotoxicity against african green monkey Vero cells infected with tachyzoites of Toxoplasma gondii RH after 24 hrs; assay type: cell-based; settings: chlorocebus sabaeus, read-out: LD50
Outline: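 Vero cells were infected with RH tachyzoites (10:1, 1 h), washed and incubated 24 h. They were then exposed 24 h to compound over 0.01–10 mM, in triplicate. Viability was scored by trypan blue exclusion, and LD50 was obtained by non-linear regression.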

[6] = tested on: Toxoplasma gondii; experiment: Antimicrobial activity against tachyzoites of Toxoplasma gondii RH infected in Vero cells assessed as reduction of infected cells after 24 hrs; assay type: functional; settings: read-out: LD50 (the source's name)
Outline: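 RH tachyzoites came from intraperitoneal passage in Swiss mice, harvested at 48 h. Vero cells were infected at a 10:1 parasite:host ratio for 1 h, washed with PBS and grown 24 h at 37 °C in medium 199 with 5% FCS. Compounds were then added at 0.1, 1 and 10 mM for 24 h. Cells were Bouin-fixed and Giemsa-stained, and at least 400 cells were counted by light microscopy. Mean ± SD, n = 3; Student's t-test.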

[7] = tested on: Staphylococcus aureus; experiment: Antibacterial activity against Staphylococcus aureus UFPEDA 02 by disc diffusion method; assay type: functional
Outline: (§2)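 Disc diffusion: discs holding known amounts of agent were laid on agar seeded with a standardized microbial suspension. DMSO discs (CH₂Cl₂ for ketoconazole tests) served as negative controls. Read-out was mean zone of inhibition (mm). Run in triplicate, repeated if results differed.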

[8] = tested on: Bacillus subtilis; experiment: Antibacterial activity against Bacillus subtilis UFPEDA 16 by disc diffusion method; assay type: functional; outline: as §2
[9] = tested on: Staphylococcus aureus; experiment: Antibacterial activity against Staphylococcus aureus UFPEDA 02 after 24 to 48 hrs by serial dilution method; assay type: functional
[10] = tested on: Bacillus subtilis; experiment: Antibacterial activity against Bacillus subtilis UFPEDA 16 after 24 to 48 hrs by serial dilution method; assay type: functional
[11] = tested on: Aspergillus niger; experiment: Antifungal activity against Aspergillus niger UFPEDA 2003 by disc diffusion method; assay type: functional; outline: as §2
[12] = tested on: Candida albicans; experiment: Antifungal activity against Candida albicans UFPEDA 1007 after 24 to 48 hrs by serial dilution method; assay type: functional
Outline: (§3)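 Only compounds giving a disc-diffusion mean inhibition zone of at least 18 mm were carried to MIC. Nistatin and ketoconazole served as antifungal references.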

[13] = tested on: Candida; experiment: Antifungal activity against Candida sp. UFPEDA 2224 after 24 to 48 hrs by serial dilution method; assay type: functional; outline: as §3
[14] = tested on: Aspergillus niger; experiment: Antifungal activity against Aspergillus niger UFPEDA 2003 after 24 to 48 hrs by serial dilution method; assay type: functional; outline: as §3
[15] = tested on: Mycolicibacterium smegmatis; experiment: Antibacterial activity against Mycobacterium smegmatis UFPEDA 71 by disc diffusion method; assay type: functional; outline: as §2
[16] = tested on: Mycolicibacterium smegmatis; experiment: Antibacterial activity against Mycobacterium smegmatis UFPEDA 71 after 24 to 48 hrs by serial dilution method; assay type: functional
[17] = tested on: Escherichia coli; experiment: Antibacterial activity against Escherichia coli UFPEDA 224 by disc diffusion method; assay type: functional; outline: as §2
[18] = tested on: Escherichia coli; experiment: Antibacterial activity against Escherichia coli UFPEDA 224 after 24 to 48 hrs by serial dilution method; assay type: functional
[19] = tested on: Candida albicans; experiment: Antifungal activity against Candida albicans UFPEDA 1007 by disc diffusion method; assay type: functional; outline: as §2
[20] = tested on: Candida; experiment: Antifungal activity against Candida sp. UFPEDA 2224 by disc diffusion method; assay type: functional; outline: as §2

Row | Compound | Activity [1] [%] | Activity [2] [%] | Activity [3] [%] | CC50 at 24 h [4] [mM] | CC50 at 24 h [5] [µM] | LC50 [6] [µM] | MIC [9] [µg/mL] | MIC [10] [µg/mL] | other results
1 | Nc1ccc(S(=O)(=O)Nc2ncccn2)cc1 [SULFADIAZINE] | 64 | 48 | 36 | > 10 | > 10000 | 6000 | – | – | –
2 | Cc1[nH]cnc1C(=O)NNC(=S)Nc1ccccc1 | 18 | 6 | 0 | 1 | 50 | 50 | 190 (≈ 690 µM) | 140 (≈ 508 µM) | inhibition zone (IZ) [7]: 18 mm; inhibition zone (IZ) [8]: 27 mm
3 | Cc1[nH]cnc1C(=O)N/N=C1\SC(CC(=O)O)C(=O)N1c1ccc(F)cc1 (stereo not drawn) | 59 | 22 | 0 | 5 | 1000 | 100 | – | – | inhibition zone (IZ) [11]: 18 mm
4 | NYSTATIN | – | – | – | – | – | – | – | – | MIC [12]: 50 µg/mL; MIC [13]: 50 µg/mL; MIC [14]: 50 µg/mL
5 | CC(=O)N1CCN(c2ccc(OCC3COC(Cn4ccnc4)(c4ccc(Cl)cc4Cl)O3)cc2)CC1 (stereo not drawn) [KETOCONAZOLE] | – | – | – | – | – | – | – | – | MIC [12]: 25 µg/mL (≈ 47 µM); MIC [13]: 40 µg/mL (≈ 75.3 µM)
6 | Cc1[nH]cnc1-c1nnc(Nc2ccc(F)cc2)s1 | 22 | 6 | 3 | > 10 | 70 | 50 | – | – | –
7 | NC(=O)NO [HYDROXYUREA] | 53 | 4 | 1 | > 10 | > 10000 | 500 | – | – | –
8 | Cc1[nH]cnc1C(=O)NNC(=S)Nc1ccc(Cl)cc1 | 11 | 8 | 1 | > 10 | 60 | 60 | 190 (≈ 613 µM) | 130 (≈ 420 µM) | inhibition zone (IZ) [7]: 25 mm; inhibition zone (IZ) [8]: 29 mm; inhibition zone (IZ) [15]: 21 mm; MIC [16]: 150 µg/mL (≈ 484 µM)
9 | Cc1[nH]cnc1C(=O)N/N=C1\SC(CC(=O)O)C(=O)N1c1ccccc1 (stereo not drawn) | 69 | 42 | 0 | 5 | 5000 | 1500 | 250 (≈ 670 µM) | 270 (≈ 723 µM) | inhibition zone (IZ) [7]: 19 mm; inhibition zone (IZ) [8]: 27 mm
10 | Cc1[nH]cnc1-c1nnc(Nc2ccccc2)s1 | 13 | 10 | 0.36 | > 10 | 600 | 50 | – | – | –
11 | O=C(N[C@H](CO)[C@H](O)c1ccc([N+](=O)[O-])cc1)C(Cl)Cl [CHLORAMPHENICOL] | – | – | – | – | – | – | 35 (≈ 108 µM) | 30 (≈ 92.8 µM) | –
12 | COc1ccc(NC(=S)NNC(=O)c2nc[nH]c2C)cc1 | 22 | 12 | 0 | 1 | 70 | 60 | 210 (≈ 688 µM) | 160 (≈ 524 µM) | inhibition zone (IZ) [7]: 19 mm; inhibition zone (IZ) [8]: 22 mm
13 | Cc1[nH]cnc1C(=O)NNC(=S)Nc1ccc(F)cc1 | 14 | 8 | 0 | 10 | 60 | 50 | 190 (≈ 648 µM) | 130 (≈ 443 µM) | inhibition zone (IZ) [7]: 20 mm; inhibition zone (IZ) [8]: 28 mm; inhibition zone (IZ) [17]: 21 mm; inhibition zone (IZ) [15]: 20 mm; MIC [18]: 250 µg/mL (≈ 852 µM); MIC [16]: 160 µg/mL (≈ 545 µM)
14 | COc1ccc(Nc2nnc(-c3nc[nH]c3C)s2)cc1 | 28 | 14 | 0 | > 10 | 100 | 50 | – | – | –
15 | CO[C@H]1/C=C/O[C@@]2(C)Oc3c(C)c(O)c4c(O)c(c(/C=N/N5CCN(C)CC5)c(O)c4c3C2=O)NC(=O)/C(C)=C\C=C\[C@H](C)[C@H](O)[C@@H](C)[C@@H](O)[C@@H](C)[C@H](OC(C)=O)[C@@H]1C [RIFAMPIN] | – | – | – | – | – | – | – | – | MIC [16]: 55 µg/mL (≈ 66.8 µM)
16 | Cc1[nH]cnc1-c1nnc(Nc2ccc(Cl)cc2)s1 | 12 | 8 | 1 | > 10 | 80 | 50 | – | – | –
17 | Cc1[nH]cnc1C(=O)N/N=C1\SC(CC(=O)O)C(=O)N1c1ccc(Cl)cc1 (stereo not drawn) | 63 | 51 | 0.19 | > 10 | 1000 | 1500 | – | – | inhibition zone (IZ) [19]: 20 mm; inhibition zone (IZ) [20]: 20 mm; MIC [12]: 280 µg/mL (≈ 687 µM); MIC [13]: 300 µg/mL (≈ 736 µM)
18 | COc1ccc(N2C(=O)C(CC(=O)O)S/C2=N\NC(=O)c2nc[nH]c2C)cc1 (stereo not drawn) | 73 | 17 | 0 | 5 | 1000 | 500 | – | – | –
